Measurements: ChEMBL document CHEMBL4251649, “Discovery and optimization of phthalazinone derivatives as a new class of potent dengue virus inhibitors” (Eur J Med Chem, 2018)

Experiments:
[1] = Cytotoxicity against human HuH7 cells assessed as reduction in cell viability after 48 hrs by MTT assay; type: cell-based, Huh-7
In short: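 The Huh7 cells were seeded and treated with compound in the same way as the antiviral assay, and viability was read by MTT reduction. CC50 is the compound concentration that lowered the readout to half of the no-compound control.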

[2] = test system: dengue virus type 2; assay: Antiviral activity against DENV2 D2Y98P infected in human HuH7 cells assessed as inhibition of viral RNA replication incubated for 48 hrs by qRT-PCR method; type: functional, organism-based; conditions: Huh-7, 48 h
In short: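 Huh7 cells (4×10^4/well, 2% FBS DMEM, overnight) infected with DENV-2 D2Y98P at MOI 2 for 2 h, washed, then given compound in fresh medium; after 48 h the supernatant viral genomic RNA was extracted and quantified by one-step qRT-PCR; IC50 and IC90 were taken as 50% and 90% inhibition of RNA replication.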

[3] = Selectivity index, CC50 for human HuH7 cells to IC50 for DENV2 D2Y98P; type: toxicity; conditions: read-out: Ratio CC50/IC50
In short: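 SI is calculated as CC50 (MTT cytotoxicity in Huh7) divided by IC50 (qRT-PCR of DENV-2 D2Y98P supernatant RNA, Huh7, MOI 2, 48 h).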

[4] = Oral bioavailability in CD-1 mouse at 10 mg/kg; type: ADME, organism-based; conditions: in vivo
In short: (§1)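 Male CD-1 mice (18–22 g, n=3/group), fasted 12 h and fed 2 h after dosing, received 10 mg/kg orally. Femoral-vein blood (EDTA) was drawn at 0.25, 0.5, 1, 2, 4, 8 and 24 h. Plasma was mixed with methanol:acetonitrile (1:1) and stored at -20°C. Parameters came from non-compartmental analysis.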

[5] = test system: Mus musculus; assay: Plasma clearance in CD-1 mouse at 2 mg/kg, iv; type: ADME, organism-based; conditions: in vivo
In short: (§2)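 Male CD-1 mice (18–22 g, n=3/group), fasted 12 h, were given 2 mg/kg IV. Femoral-vein blood (EDTA) was collected at 3 min, 0.25, 0.75, 2, 4, 8 and 24 h. Plasma was mixed with methanol:acetonitrile (1:1), stored at -20°C, and analysed by non-compartmental methods.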

[6] = Tmax in CD-1 mouse at 10 mg/kg, po; type: ADME, organism-based; conditions: in vivo; in short: as §1
[7] = test system: Mus musculus; assay: Half life in CD-1 mouse at 2 mg/kg, iv; type: ADME, organism-based; conditions: in vivo; in short: as §2
[8] = test system: Mus musculus; assay: AUClast in CD-1 mouse at 2 mg/kg, iv; type: ADME, organism-based; set-up: dose 2 mg/kg, time 0 - last, route intravenous; conditions: in vivo; in short: as §2
[9] = Cmax in CD-1 mouse at 10 mg/kg, po; type: ADME, organism-based; set-up: dose 10 mg/kg, route oral; conditions: in vivo; in short: as §1
[10] = AUClast in CD-1 mouse at 10 mg/kg, po; type: ADME, organism-based; set-up: dose 10 mg/kg, time 0 - last, route oral; conditions: in vivo; in short: as §1
[11] = Half life in CD-1 mouse at 10 mg/kg, po; type: ADME, organism-based; conditions: in vivo; in short: as §1
[12] = test system: Mus musculus; assay: Volume of distribution at steady state in CD-1 mouse at 2 mg/kg, iv; type: ADME, organism-based; conditions: in vivo; in short: as §2

SMILES | CC50 at 48 h [1] | IC50 [2] | IC90 [2] | selectivity ratio [3] | other results
CN(C)CCCCOC(=O)Nc1ccc(-n2nc(-c3ccc(F)cc3)c3ccccc3c2=O)cc1 | 21.8 µM | 1.34 µM | 12.6 µM | 16.2 | –
CN(C)CCCCOC(=O)Nc1ccc(Cn2nc(-c3ccc(C#N)cc3)c3ccccc3c2=O)cc1 | 37 µM | 0.7 µM | 7.07 µM | 52.8 | –
CN(C)CCCCOC(=O)Nc1ccc(Cn2nc(-c3cccnc3)c3ccccc3c2=O)cc1 | 68 µM | 6.32 µM | 30.2 µM | 10.7 | –
CN(C)CCCCOC(=O)Nc1ccc(Cn2nc(-c3cnn(C)c3)c3ccccc3c2=O)cc1 | 55.9 µM | 6.53 µM | 43.3 µM | 8.5 | –
CN(C)CCCCOC(=O)Nc1ccc(Cn2nc(-c3ccccc3C(F)(F)F)c3ccccc3c2=O)cc1 | 35.7 µM | 1.99 µM | 3.37 µM | 18 | –
CN(C)CCCCOC(=O)Nc1ccccc1Cn1nc(-c2ccc(F)cc2)c2ccccc2c1=O | 48.5 µM | 2.83 µM | 13.2 µM | 17.1 | –
CN(C)CCCCOC(=O)Nc1ccc(Cn2nc(-c3ccccc3F)c3ccccc3c2=O)cc1 | 52.5 µM | 1.32 µM | 8.79 µM | 39.8 | –
CN(C)CCCC(=O)Nc1ccc(Cn2nc(-c3ccc(F)cc3)c3ccccc3c2=O)cc1 | 38.2 µM | 1 µM | 8.42 µM | 38.2 | –
CN(C)CCCCOC(=O)Nc1ccc(Cn2nc(-c3ccc(C(F)(F)F)cc3)c3ccccc3c2=O)cc1 | 3.36 µM | 1.47 µM | 6.61 µM | 2.3 | –
CN(C)CCCCOC(=O)Nc1ccc(Cn2nc(-c3ccccc3C#N)c3ccccc3c2=O)cc1 | 90.7 µM | 5.52 µM | 12.4 µM | 16.4 | –
CN(C)CCCCOC(=O)Nc1cccc(Cn2nc(-c3ccc(F)cc3)c3ccccc3c2=O)c1 | 8.51 µM | 0.64 µM | 4.65 µM | 13.3 | –
CN(C)CCCCOC(=O)Nc1ccc(Cn2nc(-c3cccc(C#N)c3)c3ccccc3c2=O)cc1 | 17.2 µM | 1.72 µM | 5.09 µM | 10 | –
CN(C)CCCCNC(=O)Nc1ccc(Cn2nc(-c3ccc(F)cc3)c3ccccc3c2=O)cc1 | 46.6 µM | – | – | 10.7 | –
CCCCOC(=O)Nc1ccc(Cn2nc(-c3ccc(F)cc3)c3ccccc3c2=O)cc1 | 19.5 µM | – | – | 14.3 | –
COc1ccc(-c2nn(Cc3ccc(NC(=O)OCCCCN(C)C)cc3)c(=O)c3ccccc23)cc1 | 20.3 µM | 1.94 µM | 5.88 µM | 10.5 | –
CN(C)CCCCOC(=O)Nc1ccc(Cn2nc(-c3ccccc3)c3ccccc3c2=O)cc1 | 16 µM | 2.68 µM | 6.09 µM | 5.99 | –
CC(c1ccc(NC(=O)OCCCCN(C)C)cc1)n1nc(-c2ccc(F)cc2)c2ccccc2c1=O (stereo not given) | 15.2 µM | 1.27 µM | 5.57 µM | 11.9 | –
CN(C)CCCCOC(=O)Nc1ccc(Cn2nc(-c3ccncc3)c3ccccc3c2=O)cc1 | 62.7 µM | 22.9 µM | 40.9 µM | 2.7 | –
CN(C)CCCCOC(=O)Nc1ccc(Cn2nc(-c3cccc(C(F)(F)F)c3)c3ccccc3c2=O)cc1 | 11.6 µM | 0.13 µM | 1.15 µM | 89.2 | bioavailability [4]: 34.9%; CL [5]: 0.833 mL/min/kg; Tmax [6]: 8 h; t1/2 [7]: 4.33 h; AUClast [8]: 505 ng·h/mL; Cmax [9]: 94.5 ng/mL; AUC(0-t) [10]: 883 ng·h/mL; half-life [11]: 2.91 h; Vdss [12]: 17.137 L/kg
COc1ccccc1-c1nn(Cc2ccc(NC(=O)OCCCCN(C)C)cc2)c(=O)c2ccccc12 | 44.8 µM | 1.4 µM | 5.44 µM | 32 | –
CN(C)CCCCOC(=O)Nc1ccc(Cn2nc(-c3ccc(F)cc3)c3ccccc3c2=O)cc1 | 19 µM | 0.62 µM | 4.27 µM | 30.7 | –
Nc1ccc(Cn2nc(-c3ccc(F)cc3)c3ccccc3c2=O)cc1 | > 80 µM | 20 µM | > 80 µM | > 4 | –
COc1cccc(-c2nn(Cc3ccc(NC(=O)OCCCCN(C)C)cc3)c(=O)c3ccccc23)c1 | 17.6 µM | 0.34 µM | 1.58 µM | 51.8 | –
CN(C)CCCCOC(=O)Nc1ccc(Cn2nc(-c3cccc(F)c3)c3ccccc3c2=O)cc1 | 37.4 µM | 1.51 µM | 8.24 µM | 24.7 | –
CN(C)CCCCOC(=O)Nc1ccc(Cn2nc(-c3cncnc3)c3ccccc3c2=O)cc1 | 65.3 µM | 0.6 µM | 62.4 µM | 109 | –
